Source: ChEMBL document CHEMBL1127740, “The discovery of capsazepine, the first competitive antagonist of the sensory neuron excitants capsaicin and resiniferatoxin” (J Med Chem, 1994)

How the values were obtained:
Rattus norvegicus [1] = species: Rattus norvegicus; assay: In vitro antagonist activity against [Ca2+] uptake in neonatal rat cultured spinal sensory neurons; type: functional
Method in brief: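 Cultured neonatal rat DRG neurons (3–7 days old, non-neuronal cells removed with cytosine arabinoside) were washed in Ca-free HEPES BSS, pH 7.4. 45Ca2+ uptake stimulated by a fixed 0.5 μM agent was measured with test compound in 1% DMSO over 10 min at room temperature. Cells were lysed with SDS and scintillation counted. IC50 is 50% reduction of the evoked response, from ≥6 replicates/concentration.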

Rattus norvegicus [2] = species: Rattus norvegicus; assay: In vitro agonist activity against [Ca2+] uptake in neonatal rat cultured spinal sensory neurons; type: functional
Method in brief: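 Neonatal rat dorsal root ganglia were dissociated with collagenase then trypsin and cultured with 10% horse serum, 1 μg/mL NGF and 48 h of 10^-4 M cytosine arabinoside. Assays used 3–7-day cultures washed in Ca-free HEPES-buffered BSS (pH 7.4). Compound with 10 μCi/mL 45Ca2+ and 1% DMSO was applied for 10 min at room temperature; SDS extract was scintillation counted. Medium-only background; EC50 from ≥6 replicates/concentration.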

Row | IC50 (Rattus norvegicus [1]) [nM] | EC50 (Rattus norvegicus [2]) [nM] | SMILES
1 | 440 | > 100000 | Oc1ccc2c(c1O)CCN(C(=S)NCCc1ccc(Cl)cc1)C2
2 |  | 290 | Oc1cc2c(cc1O)CN(C(=S)NCCc1ccc(Cl)cc1)CC2
3 |  | 550 | Oc1cc2c(cc1O)CN(C(=S)NCCc1ccc(Cl)cc1)C2
4 | 1230 | 1090 | COc1cc2c(cc1O)CCN(/C(S)=N/CCc1ccc(Cl)cc1)C2
5 |  | 1230 | COc1cc2c(cc1O)CN(/C(S)=N/CCc1ccc(Cl)cc1)CC2
6 | 420 | > 100000 | Oc1cc2c(cc1O)CN(C(=S)NCCc1ccc(Cl)cc1)CCC2 [CAPSAZEPINE]

More lines, now with the values behind:

Row | SMILES | IC50 (Rattus norvegicus [1]) [nM] | EC50 (Rattus norvegicus [2]) [nM]
7 | CCCCCCCC/N=C(\S)N1CCc2c(ccc(O)c2O)C1 | 3480 | > 100000
8 | Oc1ccc(CNC(=S)NCCc2ccc(Cl)cc2)cc1O |  | 100
9 | COc1cc2c(cc1OC)CN(/C(S)=N/CCc1ccc(Cl)cc1)CCC2 | 6990 | > 100000
10 | CCCCCCCC/N=C(\S)NCc1ccc(O)c(OC)c1 |  | 60
11 | CCCCCCCC/N=C(\S)N1CCc2cc(O)c(O)cc2C1 |  | 740
12 | COc1cc(C/N=C(\S)NCCc2ccc(Cl)cc2)ccc1O |  | 60
13 | COc1cc2c(cc1O)CN(/C(S)=N/CCc1ccc(Cl)cc1)C2 | > 100000 | > 100000
